High-throughput results from PubChem BioAssay.
E-selectin induc: E-selectin induction in HUVECs, primary screen, imaging, HUVEC, immunofluorescence imaging, single point; activation, % at 7.58 µM; 260,000 compounds, 0.37% hits; AID 686992, 2013; P16581; normalized: neutral wells 0, TNF-alpha wells 100;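 active = mean E-selectin-positive cell signal at least 10% of the positive control, reached in at least 60% of replicates, without over 20% cell loss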
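Material: HUVEC primary endothelial cells; Amount: 3,000 cells per well; Dosing: single concentration; Medium: EGM-2 growth medium on 0.1% gelatin-coated wells; Read-out basis: percent E-selectin-positive cells; Signal: immunofluorescence imaging; Control set: TNF-alpha, DMSO.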
RAD52 anneal inh: RAD52 DNA annealing inhibitors, primary screen, biochemical, FRET, single point, set 2; DNA repair protein RAD52 homolog (Homo sapiens), P43351; recombinant RAD52 DNA annealing, FRET fluorescence; inhibition, % at 18.7 µM; AID 651710, 2012; 360,000 compounds, 0.46% hits;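 active = every replicate showing at least 50% inhibition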
Target sequence (P43351 whole entry, looked up): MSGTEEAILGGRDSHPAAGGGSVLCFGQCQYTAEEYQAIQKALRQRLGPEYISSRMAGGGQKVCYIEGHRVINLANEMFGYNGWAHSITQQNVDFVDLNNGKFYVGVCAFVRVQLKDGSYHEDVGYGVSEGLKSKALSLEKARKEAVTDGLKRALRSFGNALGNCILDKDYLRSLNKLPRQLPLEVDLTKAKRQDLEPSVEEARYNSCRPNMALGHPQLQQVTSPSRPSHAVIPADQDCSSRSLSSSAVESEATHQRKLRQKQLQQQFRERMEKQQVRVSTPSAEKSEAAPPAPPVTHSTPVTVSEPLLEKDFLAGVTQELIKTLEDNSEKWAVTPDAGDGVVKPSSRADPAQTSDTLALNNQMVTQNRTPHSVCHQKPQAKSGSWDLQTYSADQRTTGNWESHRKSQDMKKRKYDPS
PglD DTNB: C. jejuni PglD acetyltransferase inhibitors, primary screen, biochemical, DTNB colorimetric, single point; AID 602405, 2012; UDP-N-acetylbacillosamine N-acetyltransferase PglD (Campylobacter jejuni); inhibition, % at 12.5 µM; purified PglD enzyme, DTNB colorimetric CoA detection; 360,000 compounds, 0.098% hits; in the data active = inhibition above about 16%, passing the limit was not always enough
rRNA inh HTS: reduced GFP signal of wild-type E. coli, primary screen, bacterial rRNA inhibitor project, GFP/RFP fluorescence, OD600, single point | E. coli WT GFP vs humanized-ribosome RFP mutants, 24 h; stronger effect = lower value; DMSO median 0, no signal -100 | GFP signal change (wild-type ribosome), % (concentration not given with the values) | 350,000 compounds, 1.6% hits;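 active = significant combined selectivity score with lowered wild-type GFP, culture density cut under 30%, mutant RFP and density less affected; inactive = any of these conditions unmet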
XiGFP reactiv: activators of inactive X chromosome reactivation, primary screen, imaging, XiGFP fibroblasts, GFP high-content imaging, set 2 | activation, % at 7.58 µM | 360,000 compounds, 0.055% hits | XiGFP mouse fibroblasts, % GFP-positive cells imaging, 3 d; cells co-treated with 5-aza-dC sensitizer; scaled so ellipticine positive control = 100%;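 active = mean normalized replicate activation at least 10% and every replicate at or above 10%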;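 note: 0% = median of on-plate neutral control wells and 100% = ellipticine 6 µM median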
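Assay system – SV40-immortalized XiGFP fibroblast cells, line 68-5-11 · Buffer or medium – DMEM supplemented with 5-aza-dC as sensitizing agent · Dosing – one concentration, pinned · Benchmarks – positive control ellipticine, 6 µM final · Times – 3 days compound exposure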
RAD54 inh: inhibitors of human RAD54 branch migration, primary screen, biochemical, fluorescence, single point | AID 602329, 2012 | inhibition, % at 10.4 µM | 360,000 compounds, 0.14% hits | RAD54 Holliday junction branch migration, FAM/BHQ fluorescence | DNA repair and recombination protein RAD54-like (Homo sapiens), Q92698;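 active = mean normalized replicate activity at least 40 and at least half of replicates scoring 40 or more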;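 note: 0% = median of neutral control wells and 100% = median of positive control wells; inhibitors cause a drop in the FAM fluorescence signal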
PglD confirm: PglD acetyltransferase inhibitors, confirmation, biochemical, DTNB absorbance, single point, cherry-picked samples; Purified C. jejuni PglD, DTNB absorbance 412 nm; inhibition, % at 20 µM; AID 743156, 2013; 320 tested, under 10 active; shares compounds with PglD DTNB;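 active = mean inhibition across replicates of at least 20% with every single replicate also at 20% or more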;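 note: initial rate of CoA release by acetyl transfer from AcCoA to the UDP-4-amino sugar; 0% = median of neutral control wells and 100% = median of positive control wells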
An asterisk follows results filed as active; ? = inconclusive; . = no result shown; ! = a repeat was not active. This is a sample that favours compounds with a hit; in the whole collection about 2% have one here.

SMILES | E-selectin induc | RAD52 anneal inh | PglD DTNB | rRNA inh HTS | XiGFP reactiv | RAD54 inh | PglD confirm
COc1ccc2c3c(n(C)c2c1)[C@@H](CO)N(C(=O)Cc1ccccn1)CC31CN(CC2CC2)C1 | 0 | 14 | . | 0 | 0 | . | .
C[C@@H]1CN([C@H](C)CO)C(=O)Cc2cc(NS(=O)(=O)c3ccccc3)ccc2O[C@H]1CN(C)Cc1ccc(C(=O)O)cc1 | 0 | 7 | . | -2 | 0 | . | .
COc1ccc(S(=O)(=O)N2CCN(C(=O)C3CC3)CC2)cc1Br | . | -4 | 42* | 2 | 0 | -5 | -4
CC(C)NC(=O)N(C)C[C@H]1Oc2cc(C#Cc3ccc(F)cc3)ccc2S(=O)(=O)N([C@H](C)CO)C[C@H]1C | 0 | 14 | 21*! | -6 | 0 | -9 | 10
C[C@H](CO)N1C[C@H](C)[C@@H](CN(C)S(=O)(=O)c2ccccc2)OCCCC[C@H](C)Oc2ccc(NS(=O)(=O)c3cn(C)cn3)cc2C1=O | . | 3 | 0 | 4 | 0 | -1 | .
CC(C)n1nc(Cc2cccc3ccccc23)c(C#N)c1N | 0 | 5 | 89* | -15 | 0 | -5 | -5
COCC(=O)N1C[C@H](C)[C@@H](OC)CN(C)C(=O)c2cc(NC(=O)c3ccccc3)ccc2OC[C@H]1C | 0 | 6 | 0 | 2 | 0 | -1 | .
CN(C)c1nc(OCC(=O)NC(C)(C)C)nc(N(C)C)n1 | . | . | 22* | . | . | -3 | 1
CCCCc1ccc(S(=O)(=O)NC(=O)C2(C)CCN2C(=O)CCc2cccs2)cc1 (stereo unspecified) | -1 | -5 | 69* | -14 | 0 | -2 | 3
O=S(=O)(c1ccccc1)N1[C@@H]2CNC[C@H]1C2c1ccc(-c2cccnc2)cc1 (stereo partly specified) | 0 | -9 | . | 1 | 0 | . | .
CCN(CC)S(=O)(=O)c1ccc(NS(=O)(=O)c2cccc(C)c2)cc1 | . | . | 25* | . | . | 11 | 0
C[C@@H]1CCCCO[C@@H](CN(C)S(=O)(=O)c2ccccc2)[C@@H](C)CN([C@@H](C)CO)C(=O)c2cc(NC(=O)NC3CCCCC3)ccc2O1 | 0 | -2 | -1 | -1 | 0 | -3 | .
COc1ccccc1-c1ccc2n(c1=O)C[C@H]1[C@H](CO)[C@@H](C(=O)N(C)C)[C@@H]2N1C(=O)c1cccnc1 | 0 | 1 | -1 | 3 | 0 | 15 | .
Cc1ccccc1NS(=O)(=O)c1nnc(NC(=O)c2ccccc2F)s1 | 0 | -12 | 5 | -15 | 0 | -3 | .
C[C@@H]1CN([C@@H](C)CO)C(=O)c2cc(NC(=O)C3CCCCC3)ccc2O[C@@H](C)CCCCO[C@H]1CN(C)C(=O)CCCN(C)C | 0 | 12 | -1 | 0 | 0 | 5 | .
COC(=O)C(=N/Nc1ccccc1C(=O)OC)/C(C)=N/O | 2 | -2 | 20* | 7 | 0 | 13 | 2
O=C(Nc1ccc(C(=O)N2CCOCC2)cc1)Nc1cccc(Cl)c1 | . | . | 25* | . | 0 | 7 | 3
O=C(OCC(=O)N1CCC(Cc2ccccc2)CC1)c1ccc(O)cc1 | 5 | -7 | 24* | -4 | 0 | -8 | -2
CC(C)(C)NC(=O)COC(=O)c1ccccc1Nc1ccc(SC(F)F)cc1 | 0 | . | 20* | . | 0 | -6 | ?
CCCNC(=O)C[C@@H]1C[C@H]2c3cc(NS(=O)(=O)c4ccc(OC)cc4)ccc3O[C@H]2[C@@H](CO)O1 | 1 | . | -1 | -1 | 0 | -3 | .
FC(F)(F)c1ccncc1-c1nnc(C2CCCCC2)o1 | . | -6 | 22* | 23 | 0 | -1 | 0
CN(C)CC(=O)N[C@@H]1C=C[C@H](CC(=O)NCc2ccc(Cl)cc2)O[C@@H]1CO | 0 | 4 | -4 | 1 | 0 | 6 | .
C/C(=N/OCO/N=C(/C)c1ccc(F)cc1)c1ccc(F)cc1 | 2 | -10 | 26* | 1 | 0 | -3 | 0
C[C@H](CO)N1C[C@H](C)[C@@H](CN(C)Cc2ccc3c(c2)OCO3)Oc2cc(C#CCN(C)C)ccc2S1(=O)=O | 0 | 6 | 5 | -5 | -1 | -2 | .
COc1ccc(S(=O)(=O)Nc2ccc3c(c2)CC(=O)N([C@@H](C)CO)C[C@@H](C)[C@H](CN(C)C(=O)Nc2ccc(C(F)(F)F)cc2)O3)cc1 | -2 | 19 | 0 | 1 | 0 | -6 | .
O=C(NCCc1ccc(Cl)cc1)C1CCN(S(=O)(=O)c2cccs2)CC1 | . | . | 21* | . | . | 1 | 0
